From ChEMBL document CHEMBL4382219, “Synthesis and Biological Evaluation of Cajaninstilbene Acid and Amorfrutins A and B as Inhibitors of the Pseudomonas aeruginosa Quorum Sensing System” (J Nat Prod, 2018)
Activity calls are given as the source filed them. No cut-off for these calls is given here.

Tests used:
Pseudomonas aeruginosa [1] = experiment: Anti-biofilm activity against Pseudomonas aeruginosa PAO1 at 50 uM after 24 hrs by crystal violet staining based assay relative to control; type: functional
Summary of the method: (§1)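 PAO1 grown overnight in LB, then diluted in ABTGC medium (B-medium with 0.1% MgCl₂, 0.1% CaCl₂, 0.1% FeCl₃, plus 10% A10, 0.2% glucose, 0.2% casamino acids) and mixed with compound. Static 24 h at 37 °C. Wells PBS-washed, MeOH-fixed 20 min, stained 20 min with 0.1% w/v crystal violet, then dissolved in 33% AcOH.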

Pseudomonas aeruginosa [2] = experiment: Anti-biofilm activity against Pseudomonas aeruginosa PAO1 after 24 hrs by crystal violet staining based assay; type: functional, organism-based; summary of the method: as §1
Pseudomonas aeruginosa [3] = experiment: Toxicity in Pseudomonas aeruginosa PAO1 assessed as growth inhibition at 1 to 50 uM after 2 to 16 hrs; type: organism-based; settings: in vivo
[4] = target: T1, Anthranilate--CoA ligase (Pseudomonas aeruginosa (strain ATCC 15692 / DSM 22644 / CIP 104116 /JCM 14847 / LMG 12228 / 1C / PRS 101 / PAO1)) (UniProt Q9I4X3); experiment: Inhibition of pqsA quorum sensing system in Pseudomonas aeruginosa PAO1 harboring mini-ctx-pqsA-lacZ at 50 uM in presence of PQS by beta-galactosidase reporter gene assay
T1 sequence (whole entry): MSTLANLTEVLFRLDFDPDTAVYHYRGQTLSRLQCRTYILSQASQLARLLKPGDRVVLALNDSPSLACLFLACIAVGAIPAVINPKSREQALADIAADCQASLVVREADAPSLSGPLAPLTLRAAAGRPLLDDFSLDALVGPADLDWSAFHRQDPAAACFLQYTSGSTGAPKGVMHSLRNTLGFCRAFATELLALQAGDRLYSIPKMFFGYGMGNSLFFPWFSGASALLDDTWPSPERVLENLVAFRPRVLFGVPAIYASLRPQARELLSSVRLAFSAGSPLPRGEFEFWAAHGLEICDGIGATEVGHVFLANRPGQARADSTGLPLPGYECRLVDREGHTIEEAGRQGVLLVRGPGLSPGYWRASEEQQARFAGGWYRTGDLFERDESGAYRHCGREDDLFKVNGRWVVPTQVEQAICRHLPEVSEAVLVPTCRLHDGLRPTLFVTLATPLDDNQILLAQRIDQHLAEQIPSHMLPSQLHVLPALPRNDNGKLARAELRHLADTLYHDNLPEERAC
Summary of the method: (§2)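 Competition: overnight lasB-lacZ or pqsA-lacZ reporter cultures diluted in ABTGC medium to OD600 0.01. Compound at 50 μM added with ODdHL (lasB) or PQS (pqsA) at final 50, 20, 10 or 0 μM. β-galactosidase measured when OD600 reached 1.0. DMSO control; triplicate.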

[5] = target: Elastase (Pseudomonas aeruginosa (strain ATCC 15692 / PAO1 / 1C / PRS 101 / LMG12228)) (UniProt P14756); experiment: Inhibition of lasB quorum sensing system in Pseudomonas aeruginosa PAO1 assessed as reduction in elastase release at 10 uM after 24 hrs relative to control
Elastase (Pseudomonas aeruginosa (strain ATCC 15692 / PAO1 / 1C / PRS 101 / LMG12228)), sequence (P14756 198-498 limits assumed): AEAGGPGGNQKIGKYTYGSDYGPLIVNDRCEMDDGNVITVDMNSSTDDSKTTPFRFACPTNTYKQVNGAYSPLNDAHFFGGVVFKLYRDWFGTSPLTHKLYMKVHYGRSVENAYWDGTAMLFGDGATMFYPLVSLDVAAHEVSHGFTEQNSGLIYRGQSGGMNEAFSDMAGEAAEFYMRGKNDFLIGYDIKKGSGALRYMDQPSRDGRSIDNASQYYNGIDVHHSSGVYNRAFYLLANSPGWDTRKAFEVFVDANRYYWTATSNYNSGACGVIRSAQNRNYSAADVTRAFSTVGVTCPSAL
Summary of the method: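 Elastase: overnight wild-type PAO1 diluted in ABTGC medium to OD600 0.01 and grown 24 h at 37 °C with shaking at 200 rpm. Supernatant elastase measured by a fluorogenic elastase kit. PAO1ΔlasIΔrhlI served as blank; DMSO as control.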

[6] = target: 3-(3-hydroxydecanoyloxy)decanoate synthase (Pseudomonas aeruginosa (strain ATCC 15692 / PAO1 / 1C / PRS 101 / LMG12228)) (UniProt Q51559); experiment: Inhibition of RhlA quorum sensing system in Pseudomonas aeruginosa PAO1 harboring mini-ctx-RhlA-lacZ at 2.5 to 20 uM after 6 hrs by beta-galactosidase reporter gene assay
[7] = target: Elastase (Pseudomonas aeruginosa (strain ATCC 15692 / PAO1 / 1C / PRS 101 / LMG12228)) (UniProt P14756); experiment: Inhibition of lasB quorum sensing system in Pseudomonas aeruginosa PAO1 harboring mini-ctx-lasB-lacZ at 50 uM in presence of ODdHL by beta-galactosidase reporter gene assay; summary of the method: as §2
[8] = target: 3-(3-hydroxydecanoyloxy)decanoate synthase (Pseudomonas aeruginosa (strain ATCC 15692 / PAO1 / 1C / PRS 101 / LMG12228)) (UniProt Q51559); experiment: Inhibition of RhlA quorum sensing system in Pseudomonas aeruginosa PAO1 harboring mini-ctx-RhlA-lacZ at 50 uM after 6 hrs by beta-galactosidase reporter gene assay
Pseudomonas aeruginosa [9] = experiment: Anti-biofilm activity against Pseudomonas aeruginosa PAO1 at 1 to 50 uM after 24 hrs by crystal violet staining based assay relative to control; type: functional; summary of the method: as §1
Pseudomonas aeruginosa [10] = experiment: Toxicity in Pseudomonas aeruginosa PAO1 harboring mini-ctx-lacZ assessed as effect on beta-galactosidase activity at 2.5 to 50 uM beta-galactosidase reporter gene assay; type: organism-based; settings: in vivo
[11] = target: 3-(3-hydroxydecanoyloxy)decanoate synthase (Pseudomonas aeruginosa (strain ATCC 15692 / PAO1 / 1C / PRS 101 / LMG12228)) (UniProt Q51559); experiment: Inhibition of RhlA quorum sensing system in Pseudomonas aeruginosa PAO1 assessed as reduction in rhamnolipid production at 10 to 50 uM after 20 hrs
Summary of the method: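 Rhamnolipid by orcinol method: overnight PAO1 diluted in phosphate minimal medium with 0.6% glycerol, 5 mL cultures shaken at 37 °C for 20 h with compound at various concentrations; DMSO control. Cultures centrifuged 12000g, 4 °C, 5 min; orcinol reaction at 80 °C for 30 min. A421 divided by final OD600.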

[12] = target: T1, Anthranilate--CoA ligase (Pseudomonas aeruginosa (strain ATCC 15692 / DSM 22644 / CIP 104116 /JCM 14847 / LMG 12228 / 1C / PRS 101 / PAO1)); experiment: Inhibition of pqsA quorum sensing system in Pseudomonas aeruginosa PAO1 assessed as reduction in pyocyanin release at 10 uM after 20 hrs relative to control
Summary of the method: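 Pyocyanin: overnight PAO1 diluted in LB to OD600 0.01; 20 mL cultures shaken at 37 °C for 20 h. Centrifuged at 1500g for 10 min; supernatant absorbance read at 695 nm. PAO1ΔlasIΔrhlI served as blank; DMSO as control.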

[13] = target: Elastase (Pseudomonas aeruginosa (strain ATCC 15692 / PAO1 / 1C / PRS 101 / LMG12228)) (UniProt P14756); experiment: Inhibition of lasB quorum sensing system in Pseudomonas aeruginosa PAO1 harboring mini-ctx-lasB-lacZ after 6 hrs by beta-galactosidase reporter gene assay
[14] = target: T1, Anthranilate--CoA ligase (Pseudomonas aeruginosa (strain ATCC 15692 / DSM 22644 / CIP 104116 /JCM 14847 / LMG 12228 / 1C / PRS 101 / PAO1)); experiment: Inhibition of pqsA quorum sensing system in Pseudomonas aeruginosa PAO1 harboring mini-ctx-pqsA-lacZ after 24 hrs by beta-galactosidase reporter gene assay

SMILES	Activity (Pseudomonas aeruginosa [1]) [%]	other results
COc1cc(/C=C/c2ccccc2)c(C=O)c(OCC=C(C)C)c1	-14.3	
COc1cc(CCc2ccccc2)c(C=O)c(OC(C)=O)c1CC=C(C)C	-32.1	
COc1cc(/C=C/c2ccccc2)c(C=O)c(O)c1CC=C(C)C	42.4	
COc1cc(/C=C/c2ccccc2)c(C=O)c(OC(C)=O)c1CC=C(C)C	-12.5	
COc1cc(CCc2ccccc2)c(C(=O)O)c(O)c1C/C=C(\C)CCC=C(C)C	50.3	Activity (Pseudomonas aeruginosa [2]): Dose-dependent effect; growth inhibition (GI) (Pseudomonas aeruginosa [3]): Non-Toxic; inhibition [4]: inactive; inhibition [5]: 50%; inhibition [6]: inactive; inhibition [7]: inactive; inhibition [8]: Active; Activity (Pseudomonas aeruginosa [9]): 20 - 50%; Activity (Pseudomonas aeruginosa [10]): Non-Toxic; inhibition [11]: inactive; inhibition [12]: 50%; inhibition [13]: Dose-dependent effect; inhibition [14]: Dose-dependent effect
COc1cc(CCc2ccccc2)c(C=O)c(O)c1CC=C(C)C	26.9	
COc1cc(CCc2ccccc2)c(C=O)c(O)c1C/C=C(\C)CCC=C(C)C	53.1	
COc1cc(/C=C/c2ccccc2)c(C(=O)O)c(O)c1CC=C(C)C	-41	
COc1cc(CCc2ccccc2)c(C=O)c(OC(C)=O)c1C/C=C(\C)CCC=C(C)C	24.7	
COc1cc(CCc2ccccc2)c(C(=O)O)c(O)c1CC=C(C)C [AMORFRUTIN A]	-31.3	
COc1cc(/C=C/c2ccccc2)c(C(=O)O)c(OC(C)=O)c1CC=C(C)C	-24.4	
COc1cc(CCc2ccccc2)c(C(=O)O)c(OC(C)=O)c1CC=C(C)C	36.9	
COc1cc(CCc2ccccc2)c(C(=O)O)c(OC(C)=O)c1C/C=C(\C)CCC=C(C)C	-32.9	
